Results taken from ChEMBL document CHEMBL1142087 (Antimicrob Agents Chemother, 2007).
The source made the active and inactive calls. The calls are words filed in the database; no cut-off is given here.

Legend:
Mus musculus [1] = experiment: Effect on survival of BALB/c mouse infected with influenza A virus (A/duck/Minnesota/1525/1981 (H5N1)) at 300 mg/kg/day, po once daily for 5 days administered 1 hr after infection relative to carboxymethyl cellulose; format: functional, organism-based
Mus musculus [2] = experiment: Lowering of arterial oxygen saturation decline in BALB/c mouse infected with influenza A virus (A/duck/Minnesota/1525/1981 (H5N1)) at 300 mg/kg/day, po qid for 5 days administered 24 hrs after infection measured on day 11 relative to carboxymethyl cellulose; format: functional
Mus musculus [3] = experiment: Lowering of Arterial oxygen saturation decline in BALB/c mouse infected with influenza A virus (A/duck/Minnesota/1525/1981 (H5N1)) at 300 mg/kg/day, po twice daily for 5 days administered 1 hr after infection measured on day 11 relative to carboxymethyl cellulose; format: functional
Mus musculus [4] = experiment: Lowering of Arterial oxygen saturation decline in BALB/c mouse infected with influenza A virus (A/duck/Minnesota/1525/1981 (H5N1)) at 33 mg/kg/day, po qid for 5 days administered 1 hr after infection measured on day 11 relative to carboxymethyl cellulose; format: functional
Influenza A virus = experiment: Inhibition of influenza A virus (A/duck/Minnesota/1525/1981 (H5N1)) replication in MDCK cells by virus yield reduction assay; format: functional
Mus musculus [5] = experiment: Inhibition of increase in lung weight of BALB/c mouse infected with influenza A virus (A/duck/Minnesota/1525/1981 (H5N1)) at 300 mg/kg/day, po qid for 5 days administered 1 hr after infection measured on day 6 relative to carboxymethyl cellulose; format: functional
Mus musculus [6] = experiment: Lowering of arterial oxygen saturation decline in BALB/c mouse infected with influenza A virus (A/duck/Minnesota/1525/1981 (H5N1)) at 3 mg/kg/day, po once daily for 5 days administered 1 hr after infection measured on day 11 relative to carboxymethyl cellulose; format: functional
Mus musculus [7] = experiment: Lowering of Arterial oxygen saturation decline in BALB/c mouse infected with influenza A virus (A/duck/Minnesota/1525/1981 (H5N1)) at 300 mg/kg/day, po qid for 5 days administered 1 hr after infection measured on day 11 relative to carboxymethyl cellulose; format: functional
Procedure, shortened: (§1)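 Arterial oxygen saturation was measured by pulse oximeter, with the ear probe placed on the thigh and read after 30 s stabilization. Values were taken on day 11, 10 mice per group. Mice dead from infection were assigned 75%. Means were compared with CMC controls by t test.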

Mus musculus [8] = experiment: Effect on survival in BALB/c mouse infected with influenza A virus (A/duck/Minnesota/1525/1981 (H5N1)) at 300 mg/kg/day, po administered 4 hrs after infection relative to carboxymethyl cellulose; format: functional, organism-based
Mus musculus [9] = experiment: Lowering of arterial oxygen saturation decline in BALB/c mouse infected with influenza A virus (A/duck/Minnesota/1525/1981 (H5N1)) at 300 mg/kg/day, po qid for 5 days administered 120 hrs after infection measured on day 11 relative to carboxymethyl cellulose; format: functional
Mus musculus [10] = experiment: Lowering of Arterial oxygen saturation decline in BALB/c mouse infected with influenza A virus (A/duck/Minnesota/1525/1981 (H5N1)) at 100 mg/kg/day, po twice daily for 5 days administered 1 hr after infection measured on day 11 relative to carboxymethyl cellulose; format: functional; procedure, shortened: as §1
Mus musculus [11] = experiment: Effect on survival of BALB/c mouse infected with influenza A virus (A/duck/Minnesota/1525/1981 (H5N1)) at 300 mg/kg/day, po qid for 5 days administered 84 hrs after infection relative to carboxymethyl cellulose; format: functional, organism-based
Mus musculus [12] = experiment: Effect on survival of BALB/c mouse infected with influenza A virus (A/duck/Minnesota/1525/1981 (H5N1)) at 33 mg/kg/day, po qid for 5 days administered 1 hr after infection relative to carboxymethyl cellulose; format: functional, organism-based
Mus musculus [13] = experiment: Inhibition of increase in lung weight of BALB/c mouse infected with influenza A virus (A/duck/Minnesota/1525/1981 (H5N1)) at 33 mg/kg/day, po qid for 5 days administered 1 hr after infection measured on day 6 relative to carboxymethyl cellulose; format: functional
Mus musculus [14] = experiment: Lowering of arterial oxygen saturation decline in BALB/c mouse infected with influenza A virus (A/duck/Minnesota/1525/1981 (H5N1)) at 300 mg/kg/day, po qid for 5 days administered 36 hrs after infection measured on day 11 relative to carboxymethyl cellulose; format: functional
Mus musculus [15] = experiment: Lowering of Arterial oxygen saturation decline in BALB/c mouse infected with influenza A virus (A/duck/Minnesota/1525/1981 (H5N1)) at 30 mg/kg/day, po twice daily for 5 days administered 1 hr after infection measured on day 11 relative to carboxymethyl cellulose; format: functional; procedure, shortened: as §1
Mus musculus [16] = experiment: Lowering of arterial oxygen saturation decline in BALB/c mouse infected with influenza A virus (A/duck/Minnesota/1525/1981 (H5N1)) at 300 mg/kg/day, po once daily for 5 days administered 1 hr after infection measured on day 11 relative to carboxymethyl cellulose; format: functional
Mus musculus [17] = experiment: Lowering of arterial oxygen saturation decline in BALB/c mouse infected with influenza A virus (A/duck/Minnesota/1525/1981 (H5N1)) at 30 mg/kg/day, po once daily for 5 days administered 1 hr after infection measured on day 11 relative to carboxymethyl cellulose; format: functional
Mus musculus [18] = experiment: Lowering of arterial oxygen saturation decline in BALB/c mouse infected with influenza A virus (A/duck/Minnesota/1525/1981 (H5N1)) at 300 mg/kg/day, po qid for 5 days administered 48 hrs after infection measured on day 11 relative to carboxymethyl cellulose; format: functional
Mus musculus [19] = experiment: Effect on survival in BALB/c mouse infected with influenza A virus (A/duck/Minnesota/1525/1981 (H5N1)) at 600 mg/kg/day, po administered 4 hrs after infection relative to carboxymethyl cellulose; format: functional, organism-based
Mus musculus [20] = experiment: Lowering of arterial oxygen saturation decline in BALB/c mouse infected with influenza A virus (A/duck/Minnesota/1525/1981 (H5N1)) at 300 mg/kg/day, po qid for 5 days administered 84 hrs after infection measured on day 11 relative to carboxymethyl cellulose; format: functional

NC(=O)c1nc(F)cnc1O [FAVIPIRAVIR]
Activity (Mus musculus [1]): Active | Activity (Mus musculus [2]): 85.3% | Activity (Mus musculus [3]): 86.9% | Activity (Mus musculus [4]): 84.8% | EC90 (Influenza A virus): 2.6 µM | Activity (Mus musculus [5]): 146 mg | Activity (Mus musculus [6]): 75% | Activity (Mus musculus [7]): 88.6% | Activity (Mus musculus [8]): Active | Activity (Mus musculus [9]): 76% | Activity (Mus musculus [10]): 84.2% | Activity (Mus musculus [11]): Active | Activity (Mus musculus [12]): Active | Activity (Mus musculus [13]): 217 mg | Activity (Mus musculus [14]): 84.6% | Activity (Mus musculus [15]): 79.8% | Activity (Mus musculus [16]): 82.7% | Activity (Mus musculus [17]): 81.4% | Activity (Mus musculus [18]): 87.1% | Activity (Mus musculus [19]): Active | Activity (Mus musculus [20]): 81.7%
